Most compounds without a hit are left out; they make up all but 7.6% or so of the library.
Jurkat viability: cytotoxicity toward Jurkat T cells, primary screen, cytotoxicity control, cell-based, Jurkat E6.1, 60K MLSMR library | inhibition, % at 4 µM | actives 1.2% (n = 56,000) | AID 463, 2006 | Jurkat E6.1 viability, ATP luminescence, 48 h;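 active = inhibition above the mean inhibition of all tested compounds plus 3 SD, cut at about 28% in these data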
D1 allo mod: D1 CRE-luciferase signal change, two-sided – cell-based, HEK293 D1, dopamine EC30, D1 allosteric modulator project, primary screen. dopamine EC30 potentiation; actives deviate in either direction. B-score at 10 µM. actives 5.9% (n = 58,000). AID 641, 2007;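 active = luminescence count or its row- and column-corrected plate score outside the 99.7% band of the plate's sample wells, on either side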
HEK293 NFkB inh: inhibitors of PMA/ionomycin-induced NF-kB reporter, primary screen, antigen receptor NF-kB inhibitor project, cell-based, HEK-293 luciferase reporter, luminescence; HEK-293 NF-kB luciferase reporter; inhibition, % at 3 µM; actives 0.21% (n = 62,000);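 active = inhibition above the mean of all tested compounds plus 3 SD, cut at about 40% in these data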;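 note: 0% = stimulated DMSO wells and 100% = 10 µM reference inhibitor 5653914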
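Material: HEK-293 cells with stable firefly luciferase reporter driven by four HIV NF-kB elements / Also added: PMA plus ionomycin mix as NF-kB-activating stimulus / Compound dosing: 3 µM once, 0.30% DMSO / Times: 1 h pretreatment, 16 h stimulation, 37 °C / Signal: luminescence / Evaluation: per-plate % inhibition versus controls / Benchmarks: DMSO and 10 µM reference inhibitor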
DAT uptake mod: changed hDAT dopamine uptake under cocaine IC80, either direction, primary screen, cocaine antagonist project, cell-based, LLC-PK1 hDAT, [14C]-dopamine uptake, MLSMR; B-score at 10 µM; actives 1.3% (n = 110,000); AID 449768, 2010; Sodium-dependent dopamine transporter (Homo sapiens), Q01959; LLC-PK1 hDAT cells, [14C]-dopamine uptake with cocaine IC80; actives deviate in either direction;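 active = Z score or B-score, a plate-position-corrected score, falls beyond the plate's 99.7% confidence bounds, in either direction; inactive = both scores lie inside the 99.7% bounds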;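 note: scored against the spread of the other compound wells on the same plate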
Target sequence (Q01959 whole entry, looked up): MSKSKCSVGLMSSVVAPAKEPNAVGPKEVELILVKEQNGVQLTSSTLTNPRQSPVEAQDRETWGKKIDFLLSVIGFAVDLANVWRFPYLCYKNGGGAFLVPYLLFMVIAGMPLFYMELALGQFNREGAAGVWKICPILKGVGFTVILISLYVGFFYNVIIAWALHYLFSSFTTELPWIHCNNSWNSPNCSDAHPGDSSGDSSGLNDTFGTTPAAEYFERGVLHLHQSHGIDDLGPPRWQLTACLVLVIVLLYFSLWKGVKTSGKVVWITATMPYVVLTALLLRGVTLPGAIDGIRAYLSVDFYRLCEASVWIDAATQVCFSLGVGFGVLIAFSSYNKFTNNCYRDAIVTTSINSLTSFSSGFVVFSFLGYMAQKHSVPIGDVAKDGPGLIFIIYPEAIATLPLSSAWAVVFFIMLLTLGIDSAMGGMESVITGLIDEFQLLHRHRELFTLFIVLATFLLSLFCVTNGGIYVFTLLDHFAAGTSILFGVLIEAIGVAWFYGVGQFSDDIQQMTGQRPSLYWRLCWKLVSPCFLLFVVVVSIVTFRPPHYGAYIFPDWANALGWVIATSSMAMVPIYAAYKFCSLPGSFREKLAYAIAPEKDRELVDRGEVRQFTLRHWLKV
M1 antag: antagonists of rat M1 muscarinic receptor | Muscarinic acetylcholine receptor M1 (Rattus norvegicus), P08482 | actives 3.4% (n = 64,000) | CHO-M1 cells, Fluo-4 calcium, ACh EC80 antagonist mode; active compounds read low | B-score at 10 µM;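 active = calcium fluorescence response, raw or row-and-column corrected B-score, differing from the plate sample mean either way at a set confidence level, mostly lower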
M1 ag: M1 muscarinic receptor agonists, primary screen, CHO-M1 cells, Fluo-4 calcium, agonist mode; Fluo-4 calcium fluorescence; active compounds read high; B-score at 10 µM; actives 3% (n = 64,000); AID 626, 2007;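 active = fluorescence rise, raw or as B-score row- and column-corrected plate score, outside the 99.7% band of its plate's samples, either direction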
M1 antag confirm: rat M1 muscarinic receptor antagonists, confirmation, CHO cells, Fluo-4 calcium, duplicate; shares compounds with M1 antag; ACh EC80 antagonism; active compounds read low; calcium response (max-min fluorescence) at 10 µM; actives 43% (n = 1,700); AID 677, 2007;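 active = calcium response below the same-plate mean of wells given acetylcholine alone at its 80%-effect dose, minus 3 SD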;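 note: raw fluorescence intensity difference in arbitrary instrument units and not normalized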
mGluR4 antag: human mGluR4 response to M1 antagonist hits, M1 allosteric modulator project, cell-based, antagonist mode, secondary assay 1; shares compounds with M1 antag; CHO-mGluR4 calcium flux, Fluo-4 fluorescence, glutamate EC80; active compounds read low; fluorescence response (max-min) at 10 µM; actives 0.9% (n = 1,700); AID 678, 2007;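 active = fluorescence response below the plate's average for near-maximal glutamate wells, less 3 SD of those wells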;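 note: raw unnormalized fluorescence span taken in the window right after glutamate addition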
An asterisk follows results filed as active; nt = no result given.

SMILES | Jurkat viability | D1 allo mod | HEK293 NFkB inh | DAT uptake mod | M1 antag | M1 ag | M1 antag confirm | mGluR4 antag
Cc1ccc(-c2noc(C3CCCN(S(=O)(=O)c4ccc(S(=O)(=O)N(C)C)cc4)C3)n2)o1 (stereo not drawn) | nt | nt | nt | 0.206 | nt | nt | nt | nt
Cc1cccn2c(=O)c3cc(C(=O)NC(C)c4ccccc4)c(=N)n(CCCn4ccnc4)c3nc12 (stereo not drawn) | 8.4 | 0.745 | 20.1 | nt | -2.91* | -0.665 | 317* | 200
CCCC(=O)Nc1ccc2oc(-c3cccnc3)nc2c1 | -0.7 | -0.593 | 7.8 | 0.196 | -2.38* | -0.168 | 582 | 229
Cc1cc(C)c(OCC(=O)Nc2nnn(C)n2)c(Br)c1 | -4.9 | 0.037 | 8.2 | -1.15 | -0.231 | -1.25 | nt | nt
Cc1ccccc1Nc1nc(-c2sc(NC(=O)c3ccc([N+](=O)[O-])cc3)nc2C)cs1 | nt | nt | nt | 0.805 | nt | nt | nt | nt
CCN(CC)c1ccc(C2C(C(=O)OC)=C(C)NC(C)=C2C(=O)OC)cc1 | -7.7 | -1.35 | 12.0 | -1.46 | -2.74* | -0.187 | 209* | 249
COCCCNCCOc1cc(C(C)C)ccc1C | -1.2 | -1.39 | 13.6 | 0.106 | -2.27* | -0.139 | 554 | 237
CCOc1c2ccc(C(=O)NCC34CC5CC(CC(C5)C3)C4)cc2nn1CC | nt | nt | nt | 1.55 | nt | nt | nt | nt
COc1cc(C2C(C#N)=C(N)Oc3n[nH]c(C)c32)cc2c1OCO2 (stereo not drawn) | 0.6 | -0.176 | 10.3 | 0.919 | -4.78* | 0.0944 | 642 | 228
CCOC(=O)/C(N=O)=C(\O)C1CCN(C(=O)OCC)CC1 | 0.7 | -0.348 | -5.6 | 0.587 | 0.00201 | 0.205 | nt | nt
Cc1cc(C)nc(NS(=O)(=O)c2ccc(Br)cc2)n1 | -2.7 | 0.846 | 23.3 | -0.456 | -0.433 | -0.114 | nt | nt
COc1ccc(Cc2nc(-c3ccccc3)no2)cc1 | 4.1 | 0.574 | 8.1 | 0.321 | -2.11* | 0.14 | 611 | 263
Cc1c(Cl)cccc1N(CC(=O)N1CCCCCC1)S(C)(=O)=O | 3.6 | 0.0242 | 8.9 | 0.415 | 0.939 | -1.03 | nt | nt
COCCNC(=O)C(=O)Nc1ccc(Br)cc1 | nt | nt | nt | -0.397 | nt | nt | nt | nt
COc1cc2c(cc1OC)C(C(=O)N1CCN(c3ccccn3)CC1)C(c1cccs1)N(C)C2=O (stereo not drawn) | 3.9 | -0.272 | 11.2 | nt | -2.08* | 0.512 | 604 | 239
O=C(NC1CCS(=O)(=O)C1)C1CCCCN1S(=O)(=O)c1ccc(Cl)cc1 (stereo not drawn) | nt | -0.306 | 12.3 | 0.0155 | -3.41* | 0.306 | 584 | 249
COC(=O)C1=C(C)NC(C)=C(C(=O)OC)C1c1ccccc1OCc1c(C)no[n+]1[O-] | -2.8 | -0.244 | 19.3 | -0.0131 | -0.321 | -0.299 | nt | nt
CCC(=O)c1ccc(OCC(O)CN(C)C2CCCCC2)cc1 (stereo not drawn) | -4.6 | 1.64 | 0.2 | -0.252 | -5.47* | 0.53 | 480* | 235
O=S(=O)(CCN1CCN(C(c2ccccc2)c2ccccc2)CC1)C(F)(F)F | -5.8 | 2.52 | 6.8 | -0.0318 | -3.76* | -0.38 | 387* | 203
COC(=O)CCn1nnc(-c2ccc(C)cc2)n1 | 2.2 | -0.109 | 21.7 | -0.0164 | -0.125 | -0.0585 | nt | nt
Cc1ccc(S(=O)(=O)NC2=NCN(C3CCN(Cc4ccccc4)CC3)CN2)cc1 | 3.0 | -0.291 | 5.4 | -0.2 | -3.2* | 0.586 | 449 | 201
CCn1c(=O)c(C(=O)Nn2c(C)nc3ccccc3c2=O)c(O)c2ccccc21 | 2.4 | -0.461 | 12.3 | 0.0597 | -13.6* | 0.748 | 611 | 192
Cc1nccn1CCc1n[nH]c(=S)n1Cc1ccccc1 | -7.3 | 0.0467 | 1.3 | -0.736 | -9.47* | 1.02 | 314* | 233
CCOC(=O)CC1=C(C(=O)OCC)C(c2ccc(C)o2)C(C#N)=C(N)O1 (stereo not drawn) | 9.1 | 0.0654 | 15.6 | -0.874 | 0.0582 | 0.294 | nt | nt
O=C(O)C1CCCN1c1ncnc2c1oc1ccccc12 (stereo not drawn) | -1.0 | 0.567 | 3.2 | -1.15 | 0.129 | -0.00263 | nt | nt
SMILES | Jurkat viability | D1 allo mod | HEK293 NFkB inh | DAT uptake mod | M1 antag | M1 ag | M1 antag confirm | mGluR4 antag
CC(Oc1ccccc1)c1ccnn1S(=O)(=O)c1ccccc1 (stereo not drawn) | nt | nt | nt | -0.308 | nt | nt | nt | nt
CCC(NC(=O)Nc1nccs1)(C(F)(F)F)C(F)(F)F | nt | 0.469 | nt | -0.0587 | 0.0182 | -1.46 | nt | nt
COc1ccc(CNC(=O)CN(CC2CCCO2)C(=O)CNS(=O)(=O)c2ccccc2)cc1 (stereo not drawn) | -2.6 | 0.165 | 9.9 | -1.14 | -2.44* | -0.764 | 546 | 189
Cc1ccc(CN2C3=NCCCN3c3ccccc32)cc1 | 9.4 | -1.49 | 8.6 | 0.456 | -2.81* | 0.786 | 419 | 212
Cc1ccc(S(=O)(=O)Cc2ccc(C(=O)N3CCN(c4cc(C)ccc4C)CC3)o2)cc1 | -7.4 | -0.00696 | 23.2 | -0.853 | 0.39 | -0.444 | nt | nt
CCN=C(NCC)SC1CC(=O)N(c2cccc(OC)c2)C1=O (stereo not drawn) | 2.4 | -0.00351 | 10.7 | 0.0853 | -0.507 | 2.16 | nt | nt
O=C(CSc1ncnc2nc[nH]c12)NCCc1ccccc1 | -2.6 | -0.0357 | 5.2 | 0.123 | 0.0794 | -0.52 | nt | nt
Cc1cccc(NC(=S)NC(=O)c2cc(-c3ccccc3)nc3ccccc23)c1 | nt | nt | nt | -0.9 | nt | nt | nt | nt
COC(=O)Nc1sc(C)nc1-c1ccccc1 | nt | -0.575 | 18.1 | nt | nt | nt | nt | nt
COCCCNC(=O)CS(=O)(=O)Cc1nc(-c2ccccc2C)oc1C | -0.4 | -0.522 | 7.2 | 0.705 | -3.04* | -0.977 | 665 | 255
Cc1cc(NC(=O)CCN2CCC(C(N)=O)CC2)ccc1Br | nt | -0.504 | nt | -0.291 | nt | nt | nt | nt
CCOc1ccc2nc(SCC(=O)NC(=O)NCc3ccco3)sc2c1 | nt | nt | nt | -0.182 | nt | nt | nt | nt
O=C(CN(Cc1ccc(Cl)c(Cl)c1)S(=O)(=O)c1ccccc1)N/N=C\c1ccc2c(c1)OCO2 | nt | nt | nt | -0.832 | nt | nt | nt | nt
CCOC(=O)c1[nH]c2ccc(OCC)cc2c1NC(=O)CN1CCN(c2ccccn2)CC1 | -4.2 | 1.24 | 15.4 | -0.88 | -2.51* | 0.998 | 581 | 198
O=c1c2ccccc2[nH]c(=S)n1CCN1CCN(Cc2ccccc2)CC1 | 2.8 | -3.33 | 8.7 | 0.114 | -4.23* | -0.257 | 508* | 176
CCn1c(CNc2cccc(Cl)c2)nnc1SCc1ccccc1 | 3.4 | -0.189 | 3.7 | 0.194 | -0.665 | -0.247 | nt | nt
CN(C)S(=O)(=O)c1cccc(-c2nnc(SCc3ccc4c(c3)OCCO4)o2)c1 | 0.2 | nt | 18.3 | 1.39 | -12.5* | -0.919 | 501 | 199

Screens deposited in PubChem BioAssay by several laboratories.
